RGS4 act: RGS4 potentiators or activators, primary screen, cell-based, HEK293 M3R inducible RGS4, calcium flux; carbachol calcium flux Fluo4; active compounds read low; B-score at 10 µM; hit rate 0.92% among 310,000;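 active = B-score of the integrated calcium signal more than 4 SD below the library mean, with starting fluorescence not abnormally high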;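 also: negative B-score means reduced calcium response which marks RGS4 activation or potentiation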
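test system = HEK293 cells with stable M3R and inducible RGS4 | schedule = recording 10 s baseline at 1 Hz, 100 s post-agonist | technique = Fluo4-AM (2 µM) calcium-flux fluorescence, kinetic read | measure = Agonist-evoked peak-minus-minimum fluorescence over baseline, integrated ratio, B score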
MrgX1 antagonist: antagonists of human MrgX1 receptor, primary screen, HEK293 cells, Fluo-4 calcium flux. Mas-related G-protein coupled receptor member X1 (Homo sapiens), Q96LB2. BAM8-22 antagonism; active compounds read low. B-score at 10 µM. hit rate 1.3% among 310,000. AID 588676, 2011;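 active = calcium-response B-score plate-corrected more than 3 library SD below zero, starting fluorescence within 5 deviations, no agonist response on first addition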;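 also: peak minus trough fluorescence over baseline after final BAM8-22 challenge near maximal dose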
Target sequence (Q96LB2 whole entry, looked up): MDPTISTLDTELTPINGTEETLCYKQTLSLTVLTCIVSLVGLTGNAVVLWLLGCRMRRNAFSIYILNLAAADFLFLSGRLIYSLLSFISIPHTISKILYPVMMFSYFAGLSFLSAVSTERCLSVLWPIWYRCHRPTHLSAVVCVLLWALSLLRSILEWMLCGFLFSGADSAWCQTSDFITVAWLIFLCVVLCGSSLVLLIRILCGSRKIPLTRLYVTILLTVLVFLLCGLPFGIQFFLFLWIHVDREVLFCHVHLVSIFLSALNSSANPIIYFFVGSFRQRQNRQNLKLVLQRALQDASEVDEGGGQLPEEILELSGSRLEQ
RGS4 block: RGS4 inhibitors, primary screen, cell-based, HEK293 M3R inducible RGS4, calcium flux; Regulator of G-protein signaling 4 (Homo sapiens), P49798; Fluo-4 calcium flux; active compounds read high; triggered by carbachol at its EC20; B-score at 10 µM; hit rate 0.45% among 310,000;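 active = B-score, a plate-corrected calcium signal, over three deviations above library mean, with baseline fluorescence within five deviations of library mean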;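 also: RGS4 expression induced by doxycycline in cells with stable M3 receptor; B-score is computed from the integrated fluorescence ratio over baseline after carbachol; higher B-score means a larger calcium signal and so more RGS4 inhibition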
Target sequence (P49798 whole entry, looked up): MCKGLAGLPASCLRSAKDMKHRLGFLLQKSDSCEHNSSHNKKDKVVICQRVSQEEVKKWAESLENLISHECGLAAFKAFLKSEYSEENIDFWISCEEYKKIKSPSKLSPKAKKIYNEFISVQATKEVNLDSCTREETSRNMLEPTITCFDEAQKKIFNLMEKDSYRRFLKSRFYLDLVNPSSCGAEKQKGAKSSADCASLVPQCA
MrgX1 agonist: agonists of human MrgX1 receptor, primary screen, HEK293 cells, Fluo-4 calcium flux | Fluo-4 calcium fluorescence, agonist mode; active compounds read high | Mas-related G-protein coupled receptor member X1 (Homo sapiens), Q96LB2 | hit rate 0.44% among 310,000 | B-score at 10 µM | AID 588627, 2011;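 active = calcium response B-score plate-corrected fluorescence ratio at least 3 library SD, with starting fluorescence B-score inside 5 SD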
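Assay system: MrgX1-expressing HEK293 cells / Amount: fifteen thousand cells per well / Doses: test compound in the initial addition of three / Timing: cells plated overnight, dye loaded 0.5 h 37 °C, 0.5 h room temperature / Technique: kinetic calcium dye fluorescence, Fluo-4 NW / Control set: positive and negative controls per plate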
MrgX1 allo act: positive allosteric modulators of MrgX1, primary screen, HEK293 cells, Fluo-4 calcium flux; AID 588675, 2011; FDSS; active compounds read high; B-score at 10 µM; hit rate 0.63% among 310,000; Mas-related G-protein coupled receptor member X1 (Homo sapiens), Q96LB2;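 active = plate-corrected calcium response at least 3 library SD above typical, normal starting fluorescence, not activating the receptor alone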;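 also: compound read alongside a low EC10 to EC30 dose of BAM8-22 agonist; peak minus trough fluorescence over baseline measured at the second addition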
RGS4 inh valid: enhanced carbachol calcium response, M3R/RGS4 cells, RGS4 inhibitor project, cell-based, validation screen, HEK293 M3R/RGS4, calcium flux | carbachol calcium Fluo-4 fluorescence; carbachol added at its EC20; 0 = buffer wells, 100 = carbachol control | hit rate 65% among 1,700 | calcium response, % at 10 µM | shares compounds with RGS4 block;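 active = duplicate-averaged calcium response above the buffer-only control mean plus 5 SD of those controls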;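 also: integrated fluorescence ratio F max minus min over baseline F0; higher response in RGS4-induced cells means RGS4 inhibition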
RGS4 uninduced: carbachol calcium response in non-induced M3R cells, confirmation, counter-screen for RGS4 inhibitor project, cell-based, HEK293 M3R | shares compounds with RGS4 block | activity (percent), % at 10 µM | hit rate 20% among 1,900 | carbachol calcium Fluo-4; submaximal (EC20) carbachol stimulus; buffer wells 0%, carbachol control wells 100%; call rule not given here;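 also: RGS4 induction absent so cells express M3R without RGS4; higher means more calcium signal and flags a non-specific hit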
RGS4 inh ctr2: second counter-screen for RGS4 inhibitors: non-induced cells without carbachol. hit rate 22% among 1,900. shares compounds with RGS4 block. HEK293 M3R/RGS4 non-induced, Fluo-4 calcium, no carbachol; normalised: buffer wells 0%, carbachol wells 100%. calcium response (agonist-mode artifact), % at 10 µM. AID 493001;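 active = duplicate-averaged calcium rise in uninduced cells above buffer wells' mean plus 5 SD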
Hits are given with their value; i = inactive; nt = not tested or not shown. Compounds with a hit are over-represented: about 3.5% of the library has one in this group of screens.

SMILES | RGS4 act | MrgX1 antagonist | RGS4 block | MrgX1 agonist | MrgX1 allo act | RGS4 inh valid | RGS4 uninduced | RGS4 inh ctr2
Cc1ccc(S(=O)(=O)NCCC(=O)Nc2ccc(S(=O)(=O)NC(C)C)cc2)cc1 | i | i | i | i | i | nt | nt | nt
CN=c1sc(C(=O)Nc2cccc(Cl)c2)cc(=O)n1C | i | i | 28 | i | i | 14% | i | 23%
O=C1C=C(NC2=CC3OC(c4ccccc4)OCC3OC2=O)CCC1 (stereo unspecified) | i | i | 7.7 | i | i | 36% | i | i
COC(=O)C(C(=O)OC)C(C[N+](=O)[O-])c1ccc(OC)c(OC)c1 (stereo unspecified) | i | i | i | i | i | nt | nt | nt
CCN(CC)CCN(Cc1cc2cc3c(cc2[nH]c1=O)OCCO3)C(=S)NCCCOC | i | i | i | i | i | i | i | i
COc1ccc(C2=NN(c3ccc(C(=O)O)cc3)C(c3ccc(OC)c(OC)c3)C2)cc1 (stereo unspecified) | i | i | 9.3 | i | i | 18% | 38% | i
COc1ccc(Cl)cc1C(=O)NCC(=O)OCc1ccccc1 | i | i | i | i | i | nt | nt | nt
CCc1ccc(Nc2nc(N)nc(CSc3nc4ccccc4s3)n2)cc1 | i | i | i | i | i | i | i | i
CN(Cc1ccccn1)C(=O)CC1C(=O)NCCN1Cc1ccc(F)cc1Cl (stereo unspecified) | i | i | i | i | i | i | i | 14%
COc1cc2cc(/C=C/C(=O)c3ccco3)c(Cl)nc2cc1OC | i | i | 8.1 | i | i | 16% | i | 20%
CC1CCC(C(C)C)C(OP(=O)(c2ccccc2)C(O)c2ccncc2)C1 (stereo unspecified) | i | i | i | i | i | nt | nt | nt
Cc1ccc(C)c(N2C(=O)CC(Cc3ccc(Cl)cc3)C2=O)c1 (stereo unspecified) | i | i | i | i | i | nt | nt | nt
Cc1ccc(S(=O)(=O)N2CC(C(=O)O)=CC[C@H]2c2ccc(Cl)cc2)cc1 | nt | i | nt | i | i | nt | nt | nt
O=C(CCN1CCN(c2ccccc2)CC1)c1ccc(Br)cc1 | i | i | 27 | i | i | 16% | i | i
C/C(=N/NC(=O)CNC(=O)Cc1ccc(Cl)cc1)c1ccco1 | i | i | i | i | i | nt | nt | nt
CC1=NN(Cc2ccccc2)C(=O)C1C(c1ccccc1)C(C#N)C#N (stereo unspecified) | i | i | i | i | i | i | i | i
N#Cc1c(OCC(=O)c2ccccc2)nc2c(c1-c1ccco1)CCc1ccccc1-2 | i | i | i | i | i | nt | nt | nt
CC(c1ccccc1)N1C(=O)/C(=C/c2ccncc2)SC1=S (stereo unspecified) | i | i | 7 | i | i | 6.5% | 34% | i
Clc1cnc(Nc2cccnc2)c(Cl)c1 | i | i | i | i | i | nt | nt | nt
CC(C)Sc1cc(N2CCOCC2)nc(-c2ccccc2)n1 | i | i | i | i | i | i | 30% | 10%
Cc1ccc([C@H]2C(C#N)=C(N)Oc3cc(C)oc(=O)c32)o1 | i | i | 6.9 | i | i | 26% | i | i
Cc1ccc(NC(=O)c2cc3c(=O)oc4ccc(C)cc4c3s2)nc1 | i | i | i | i | i | nt | nt | nt
COc1ccc(C(CNC(=O)c2cccc(NS(=O)(=O)c3ccc(C)c(F)c3)c2)N2CCOCC2)cc1 (stereo unspecified) | i | i | i | i | i | nt | nt | nt
O=[N+]([O-])C(/C=C(/Cl)[N+](=O)[O-])=C(N1CCCCC1)N1CCCCC1 | i | i | i | i | i | nt | nt | nt
O=S(=O)(/N=C(\Sc1ccc(Cl)cc1)c1ccccc1)c1ccccc1 | i | i | i | i | i | i | i | 18%
SMILES | RGS4 act | MrgX1 antagonist | RGS4 block | MrgX1 agonist | MrgX1 allo act | RGS4 inh valid | RGS4 uninduced | RGS4 inh ctr2
COC(=O)c1c(NC(=O)c2cccc(S(=O)(=O)N3CCN(C)CC3)c2)sc(C)c1C | i | i | i | i | i | nt | nt | nt
O=C(CSc1nc2ccccc2[nH]1)N=Nc1c(O)[nH]c2ccccc12 | i | i | 4.99 | i | i | i | i | i
COc1ccc(C2CC(c3cccs3)=NN2S(=O)(=O)c2ccc(C)cc2)cc1 (stereo unspecified) | i | i | 6.2 | i | i | 17% | i | i
CCOCCCNC(=O)/C(C#N)=C/c1ccc(Cl)c([N+](=O)[O-])c1 | i | i | 11 | i | i | 34% | i | i
Cc1cccn2c(=O)c3cc(C(=O)NCc4ccco4)c(=N)n(CCc4ccccc4)c3nc12 | nt | i | nt | i | i | nt | nt | nt
O=C(/C=C/c1cccnc1)c1ccc(F)c(F)c1 | i | i | 21 | i | i | 27% | 46% | i
COc1ccccc1N/C(N)=N/c1nc(C)cc(C)n1 | i | i | i | i | i | nt | nt | nt
COCCCNC(=O)c1ccccc1N(Cc1ccccc1)S(=O)(=O)c1ccccc1 | i | i | i | i | i | nt | nt | nt
O=C(CSc1nc2ccccc2[nH]1)Nc1nc(-c2ccc(Br)cc2)cs1 | i | i | 6.6 | i | i | 6.0% | i | i
CCOc1ncccc1C(=O)OCC(=O)Nc1cccc(S(N)(=O)=O)c1 | i | i | i | i | i | nt | nt | nt
Cc1ccc(-c2cc(-c3ccccc3[N+](=O)[O-])[nH]n2)c(O)c1 | i | i | i | i | i | nt | i | i
COc1ccc2cc(C3C(C#N)=C(N)OC(C)=C3C(C)=O)c(Cl)nc2c1 (stereo unspecified) | i | i | 5.6 | i | i | 32% | i | i
CC(=O)c1ccc(-n2c(=O)[nH]c(=O)c3c(N)c(C(=O)c4ccc(Cl)cc4)sc32)cc1 | i | i | i | i | i | nt | i | i
Cc1ccc(-c2cnn3c(N4CCOCC4)cc(C)nc23)cc1 | i | i | i | i | i | nt | nt | nt
CCCCC1=CC2=C(c3ccco3)C(=O)C(C)(OC(=O)c3ccc(OC)cc3)C(=O)C2=CN1Cc1ccco1 (stereo unspecified) | i | -4.6 | i | i | i | i | i | i
Cc1cccc(NC(=O)CSc2nnc(CNC(=O)c3ccco3)n2C)c1 | i | i | i | i | i | nt | nt | nt
COc1ccc(S(=O)(=O)NC(CCSC)C(=O)NC2CCCCC2)cc1 (stereo unspecified) | i | i | 5.2 | i | i | i | i | i
